In brackets after ≈: the same amount, converted by molar mass.
Columns and labels:
Format in all cases: functional
[1] = system: Staphylococcus aureus; experiment: Antibacterial activity against methicillin-sensitive Staphylococcus aureus 08-2 after 18 to 24 hrs by twofold serial dilution method
Outline: (§1)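 Standard twofold serial agar dilution method on agar media for MIC determination. Screened against representative Gram-positive and Gram-negative strains. Levofloxacin and GMFX served as control drugs.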

[2] = system: Staphylococcus epidermidis; experiment: Antibacterial activity against methicillin-sensitive Staphylococcus epidermidis 09-3 after 18 to 24 hrs by twofold serial dilution method; outline: as §1
[3] = system: Escherichia coli; experiment: Antibacterial activity against Escherichia coli ATCC 25922 after 18 to 24 hrs by twofold serial dilution method
Outline: (§2)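 MIC determined by the standard twofold serial dilution method on agar media, screening against Gram-positive and Gram-negative strains. Levofloxacin and gemifloxacin were run alongside as reference drugs.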

[4] = system: Enterococcus faecalis; experiment: Antibacterial activity against Enterococcus faecalis 08-10 after 18 to 24 hrs by twofold serial dilution method; outline: as §2
[5] = system: Staphylococcus epidermidis; experiment: Antibacterial activity against methicillin-resistant Staphylococcus epidermidis 09-2 after 18 to 24 hrs by twofold serial dilution method; outline: as §1
[6] = system: Enterococcus faecalis; experiment: Antibacterial activity against Enterococcus faecalis 08-12 after 18 to 24 hrs by twofold serial dilution method; outline: as §2
[7] = system: Enterococcus faecium; experiment: Ratio of compound MIC to levofloxacin MIC for Enterococcus faecium 08-7
[8] = system: Staphylococcus epidermidis; experiment: Antibacterial activity against methicillin-resistant Staphylococcus epidermidis 09-4 after 18 to 24 hrs by twofold serial dilution method; outline: as §1
[9] = system: Pseudomonas aeruginosa; experiment: Antibacterial activity against Pseudomonas aeruginosa 09-33 after 18 to 24 hrs by twofold serial dilution method; outline: as §2
[10] = system: Staphylococcus epidermidis; experiment: Antibacterial activity against methicillin-resistant Staphylococcus epidermidis 09-3 after 18 to 24 hrs by twofold serial dilution method; outline: as §1
[11] = system: Pseudomonas aeruginosa; experiment: Antibacterial activity against Pseudomonas aeruginosa 09-35 after 18 to 24 hrs by twofold serial dilution method; outline: as §2
[12] = system: Staphylococcus aureus; experiment: Antibacterial activity against methicillin-resistant Staphylococcus aureus 08-1 after 18 to 24 hrs by twofold serial dilution method; outline: as §1
[13] = system: Escherichia coli; experiment: Antibacterial activity against Escherichia coli 08-22 after 18 to 24 hrs by twofold serial dilution method; outline: as §2
[14] = system: Pseudomonas aeruginosa; experiment: Antibacterial activity against Pseudomonas aeruginosa 09-34 after 18 to 24 hrs by twofold serial dilution method; outline: as §2
[15] = system: Enterococcus faecium; experiment: Ratio of compound MIC to gemifloxacin MIC for Enterococcus faecium 08-7
[16] = system: Klebsiella pneumoniae; experiment: Antibacterial activity against Klebsiella pneumoniae 09-21 after 18 to 24 hrs by twofold serial dilution method; outline: as §2
[17] = system: Pseudomonas aeruginosa; experiment: Antibacterial activity against Pseudomonas aeruginosa 09-32 after 18 to 24 hrs by twofold serial dilution method; outline: as §2
[18] = system: Pseudomonas aeruginosa; experiment: Antibacterial activity against Pseudomonas aeruginosa ATCC 27853 after 18 to 24 hrs by twofold serial dilution method; outline: as §2
[19] = system: Escherichia coli; experiment: Antibacterial activity against Escherichia coli 08-21 after 18 to 24 hrs by twofold serial dilution method; outline: as §2
[20] = system: Klebsiella pneumoniae; experiment: Antibacterial activity against Klebsiella pneumoniae 09-23 after 18 to 24 hrs by twofold serial dilution method; outline: as §2
[21] = system: Staphylococcus epidermidis; experiment: Antibacterial activity against methicillin-sensitive Staphylococcus epidermidis 09-6 after 18 to 24 hrs by twofold serial dilution method; outline: as §1
[22] = system: Staphylococcus aureus; experiment: Antibacterial activity against Staphylococcus aureus ATCC […] after 18 to 24 hrs by twofold serial dilution method; outline: as §2
[23] = system: Streptococcus pneumoniae; experiment: Antibacterial activity against Streptococcus pneumoniae 08-4 after 18 to 24 hrs by twofold serial dilution method; outline: as §2
[24] = system: Klebsiella pneumoniae; experiment: Antibacterial activity against Klebsiella pneumoniae 09-22 after 18 to 24 hrs by twofold serial dilution method; outline: as §2
[25] = system: Klebsiella pneumoniae; experiment: Ratio of compound MIC to gemifloxacin MIC for Klebsiella pneumoniae 09-22
[26] = system: Streptococcus pneumoniae; experiment: Antibacterial activity against Streptococcus pneumoniae 08-2 after 18 to 24 hrs by twofold serial dilution method; outline: as §2
[27] = system: Enterococcus faecium; experiment: Antibacterial activity against Enterococcus faecium 08-2 after 18 to 24 hrs by twofold serial dilution method; outline: as §2
[28] = system: Klebsiella pneumoniae; experiment: Ratio of compound MIC to levofloxacin MIC for Klebsiella pneumoniae 09-22
[29] = system: Enterococcus faecium; experiment: Antibacterial activity against Enterococcus faecium 08-7 after 18 to 24 hrs by twofold serial dilution method; outline: as §2

CCO/N=C(/N)C1CN(c2c(F)cc3c(=O)c(C(=O)O)cn4c3c2OC[C@@H]4C)C/C1=N\OC (some centres undefined)
MIC [1]: 0.125 µg/mL (≈ 0.271 µM) | MIC [2]: 0.06 µg/mL (≈ 0.13 µM) | MIC [3]: 128 µg/mL (≈ 277 µM) | MIC [4]: 128 µg/mL (≈ 277 µM) | MIC [5]: 0.06 µg/mL (≈ 0.13 µM) | MIC [6]: > 128 µg/mL | Ratio [7]: 32 | MIC [8]: 0.06 µg/mL (≈ 0.13 µM) | MIC [9]: > 128 µg/mL | MIC [10]: 0.06 µg/mL (≈ 0.13 µM) | MIC [11]: 16 µg/mL (≈ 34.7 µM) | MIC [12]: 0.06 µg/mL (≈ 0.13 µM) | MIC [13]: > 128 µg/mL | MIC [14]: > 128 µg/mL | Ratio [15]: 32 | MIC [16]: > 128 µg/mL | MIC [17]: 16 µg/mL (≈ 34.7 µM) | MIC [18]: 16 µg/mL (≈ 34.7 µM) | MIC [19]: > 128 µg/mL | MIC [20]: > 128 µg/mL | MIC [21]: 0.06 µg/mL (≈ 0.13 µM) | MIC [22]: 0.125 µg/mL (≈ 0.271 µM) | MIC [23]: 8 µg/mL (≈ 17.3 µM) | MIC [24]: 0.5 µg/mL (≈ 1.08 µM) | Ratio [25]: 16 | MIC [26]: 8 µg/mL (≈ 17.3 µM) | MIC [27]: > 128 µg/mL | Ratio [28]: 16 | MIC [29]: 0.06 µg/mL (≈ 0.13 µM)

Source: ChEMBL document CHEMBL1287651, “Synthesis and in vitro antibacterial activity of fluoroquinolone derivatives containing 3-(N'-alkoxycarbamimidoyl)-4-(alkoxyimino) pyrrolidines” (2010)
